Structures are written as SMILES. ≈ marks a conversion by molar mass, not a printed value. Entries after “also recorded” stand apart in the source; their conditions may differ.

From article PMC12062833 (RSC Medicinal Chemistry, 2025) come the findings set out here.

The subject of one series is K-562 chronic myeloid leukemia cells. Briefly: Antiproliferative assay. It is filed as cell-based. The note with it: Homo sapiens, K562, 72 h, read-out: IC50 K-562. Summed up: (§1)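 Adherent lines were seeded at 500 (Capan-1), 1000 (LN-229, HCT-116) or 1500 (NCI-H460) cells/well and dosed after overnight incubation. Suspension lines were seeded at 2500 (HL-60, K-562, Z-138) or 5500 (DND-41) cells/well directly onto compound. Seven 5-fold concentrations ran from 100 to 0.006 μM for 72 h. Viability was read as MTS absorbance at 490 nm after 3 h, and IC50 was derived from OD values. Two independent experiments.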
Regarding `O=C(COc1ccc(-c2nc3ccc(Cl)cc3[nH]2)cc1)N1CCOCC1` [Compound 17, 2-(4-(6-Chloro-1H-benzo[d]imidazol-2-yl)phenoxy)-1-morpholinoethan-1-one], the concentration for half-maximal inhibition (IC50) was more than 100 µM.

Take `Clc1ccc2nc(-c3ccc(OCCN4CCOCC4)cc3)[nH]c2c1` [Compound 16, 4-(2-(4-(6-Chloro-1H-benzo[d]imidazol-2-yl)phenoxy)ethyl)morpholine]: the concentration for half-maximal inhibition (IC50) was found to be 37.3 ± 3.9 µM.

As to `CCN(CC)CCOc1ccc(-c2nc3ccc(Cl)cc3[nH]2)cc1F` [Compound 23, 2-(4-(6-Chloro-1H-benzo[d]imidazol-2-yl)-2-fluorophenoxy)-N,N-diethylethan-1-amine], the half-inhibitory concentration (IC50) worked out at 2 ± 0.7 µM.

The next series concerns PBMC from healthy donors. Briefly: Cytotoxicity test on normal peripheral blood mononuclear cells. The note with it: PBMC of two healthy donors, 72 h, 100 to 0.006 μM; result in words. It is filed as cell-based, human.
Turning to `CCN(CC)CCOc1ccc(-c2nc3ccc(Cl)cc3[nH]2)cc1F` [Compound 23, 2-(4-(6-Chloro-1H-benzo[d]imidazol-2-yl)-2-fluorophenoxy)-N,N-diethylethan-1-amine], the “Impact on viability of normal PBMC (MTS)” value was “Only at the highest tested concentration (100 μM), there was an impact on the viability of these normal cells”.

The same series, now with this note: PBMC of two healthy donors, 72 h; result in words.
As to `CCN(CC)CCOc1ccc(-c2nc3ccc(Cl)cc3[nH]2)cc1F` [Compound 23, 2-(4-(6-Chloro-1H-benzo[d]imidazol-2-yl)-2-fluorophenoxy)-N,N-diethylethan-1-amine], the “Dead and apoptotic PBMC (propidium iodide, caspase 3/7, IncuCyte)” value is “caused apoptosis in normal cells only at the highest applied concentration of 100 μM; also recorded: an increase in the number of dead and apoptotic cells was observed at 100 μM”.

The subject of a further series is salmon sperm DNA. The series can be described thus: Fluorescent intercalator displacement. The note with it: tested at 250, 100 and 40 μM; result in words. In kind it is binding. The procedure, abridged: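 Competitive fluorescence-polarization displacement. Acridine orange (50 nM) and salmon sperm DNA (6 μg/mL) were mixed with test compound at 250, 100 or 40 μM in HEN buffer (10 mM HEPES pH 7.5, 1 mM EDTA, 100 mM NaCl). Mixtures stood 20 min in the dark. mP was normalized to the DMSO control, with mitoxantrone (10 μM) as positive control.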
Turning to `CCN(CC)CCOc1ccc(-c2nc3ccc(Cl)cc3[nH]2)cc1F` [Compound 23, 2-(4-(6-Chloro-1H-benzo[d]imidazol-2-yl)-2-fluorophenoxy)-N,N-diethylethan-1-amine], the “DNA intercalation (acridine orange displacement, fluorescence polarization)” value is given as “scored best in the binding assay”.

In the next series the test system is eight human tumor cell lines. The series can be described thus: Antiproliferative assay, span over the panel of tumor cell lines. It is filed as cell-based. To be noted: 72 h, read-out: IC50 range across tested tumor cell lines. Summed up:
as §1
Take `Clc1ccc2nc(-c3ccc(OCCN4CCOCC4)cc3)[nH]c2c1` [Compound 16, 4-(2-(4-(6-Chloro-1H-benzo[d]imidazol-2-yl)phenoxy)ethyl)morpholine]: the IC50 was in the range of 37.3 to 79.8 µM.

For the molecule `CCN(CC)CCOc1ccc(-c2nc3ccc(Cl)cc3[nH]2)cc1F` [Compound 23, 2-(4-(6-Chloro-1H-benzo[d]imidazol-2-yl)-2-fluorophenoxy)-N,N-diethylethan-1-amine], the IC50 lay in the range of 2 to 9.4 µM.

The next series relates to Staphylococcus aureus (ATCC 25923). The series can be described thus: Antibacterial MIC, macrodilution method, S. aureus. It is filed as cell-based. The note with it: ATCC25923, read-out: MIC S. aureus. Summed up:
(§2)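 CLSI M07-A9 tube macrodilution. Strains were grown overnight on nutrient agar at 37 °C, and colonies were suspended in Mueller-Hinton broth. Inoculum was 1 × 10^6 per mL (5 × 10^5 per mL in test). DMSO stock was 5120 μg/mL. Final concentrations were 256 to […] in 2 mL. Tubes were incubated at 37 °C for 16–20 h. Controls were inoculum with and without 1% DMSO, and broth alone.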
`O=C(COc1ccc(-c2nc3ccc(Cl)cc3[nH]2)cc1)N1CCOCC1` [Compound 17, 2-(4-(6-Chloro-1H-benzo[d]imidazol-2-yl)phenoxy)-1-morpholinoethan-1-one]: the minimum inhibitory concentration (MIC) is more than 256 µg/mL.

`Clc1ccc2nc(-c3ccc(OCCN4CCOCC4)cc3)[nH]c2c1` [Compound 16, 4-(2-(4-(6-Chloro-1H-benzo[d]imidazol-2-yl)phenoxy)ethyl)morpholine]: the MIC stood at 64 µg/mL (≈ 179 µM).

Regarding `CCN(CC)CCOc1ccc(-c2nc3ccc(Cl)cc3[nH]2)cc1F` [Compound 23, 2-(4-(6-Chloro-1H-benzo[d]imidazol-2-yl)-2-fluorophenoxy)-N,N-diethylethan-1-amine], the MIC amounted to 256 µg/mL (≈ 707 µM).

For the next series, the system named is Capan-1 pancreatic adenocarcinoma cells. Briefly: Antiproliferative assay. It is filed as cell-based. The note with it: Homo sapiens, CAPAN-1, 72 h, read-out: IC50 Capan-1. The procedure, abridged:
as §1
On to `O=C(COc1ccc(-c2nc3ccc(Cl)cc3[nH]2)cc1)N1CCOCC1` [Compound 17, 2-(4-(6-Chloro-1H-benzo[d]imidazol-2-yl)phenoxy)-1-morpholinoethan-1-one], for which the IC50 was found to be 28.5 ± 4.4 µM.

Consider `Clc1ccc2nc(-c3ccc(OCCN4CCOCC4)cc3)[nH]c2c1` [Compound 16, 4-(2-(4-(6-Chloro-1H-benzo[d]imidazol-2-yl)phenoxy)ethyl)morpholine], for which the IC50 worked out at 45 ± 5.1 µM.

Consider `CCN(CC)CCOc1ccc(-c2nc3ccc(Cl)cc3[nH]2)cc1F` [Compound 23, 2-(4-(6-Chloro-1H-benzo[d]imidazol-2-yl)-2-fluorophenoxy)-N,N-diethylethan-1-amine], for which the half-maximal inhibitory concentration (IC50) was found to be 2.2 ± 0.5 µM.

The subject of a further series is Klebsiella pneumoniae (ATCC 27736). The series can be described thus: Antibacterial MIC, macrodilution method, K. pneumoniae. It is filed as cell-based. To be noted: ATCC27736, read-out: MIC K. pneumoniae. Summed up:
as §2
Regarding `O=C(COc1ccc(-c2nc3ccc(Cl)cc3[nH]2)cc1)N1CCOCC1` [Compound 17, 2-(4-(6-Chloro-1H-benzo[d]imidazol-2-yl)phenoxy)-1-morpholinoethan-1-one], the MIC was more than 256 µg/mL.

With `Clc1ccc2nc(-c3ccc(OCCN4CCOCC4)cc3)[nH]c2c1` [Compound 16, 4-(2-(4-(6-Chloro-1H-benzo[d]imidazol-2-yl)phenoxy)ethyl)morpholine], the MIC was more than 256 µg/mL.

Take `CCN(CC)CCOc1ccc(-c2nc3ccc(Cl)cc3[nH]2)cc1F` [Compound 23, 2-(4-(6-Chloro-1H-benzo[d]imidazol-2-yl)-2-fluorophenoxy)-N,N-diethylethan-1-amine]: the MIC is more than 256 µg/mL.

The next series concerns LN-229 glioblastoma cells. The series can be described thus: Antiproliferative assay. The note with it: Homo sapiens, LN-229, 72 h, read-out: IC50 LN-229. In kind it is cell-based. The procedure, abridged:
as §1
`O=C(COc1ccc(-c2nc3ccc(Cl)cc3[nH]2)cc1)N1CCOCC1` [Compound 17, 2-(4-(6-Chloro-1H-benzo[d]imidazol-2-yl)phenoxy)-1-morpholinoethan-1-one]: the half-maximal inhibitory concentration (IC50) was more than 100 µM.

Take `Clc1ccc2nc(-c3ccc(OCCN4CCOCC4)cc3)[nH]c2c1` [Compound 16, 4-(2-(4-(6-Chloro-1H-benzo[d]imidazol-2-yl)phenoxy)ethyl)morpholine]: the IC50 was more than 100 µM.

For `CCN(CC)CCOc1ccc(-c2nc3ccc(Cl)cc3[nH]2)cc1F` [Compound 23, 2-(4-(6-Chloro-1H-benzo[d]imidazol-2-yl)-2-fluorophenoxy)-N,N-diethylethan-1-amine], the IC50 came out at 5 ± 1.3 µM.

A further series concerns HL-60 acute myeloid leukemia cells. The series can be described thus: Antiproliferative assay. The note with it: Homo sapiens, HL-60, 72 h, read-out: IC50 HL-60. It is filed as cell-based. Summed up:
as §1
Regarding `O=C(COc1ccc(-c2nc3ccc(Cl)cc3[nH]2)cc1)N1CCOCC1` [Compound 17, 2-(4-(6-Chloro-1H-benzo[d]imidazol-2-yl)phenoxy)-1-morpholinoethan-1-one], the IC50 is more than 100 µM.

`Clc1ccc2nc(-c3ccc(OCCN4CCOCC4)cc3)[nH]c2c1` [Compound 16, 4-(2-(4-(6-Chloro-1H-benzo[d]imidazol-2-yl)phenoxy)ethyl)morpholine]: the 50% inhibitory concentration (IC50) is 51.6 ± 1.5 µM.

`CCN(CC)CCOc1ccc(-c2nc3ccc(Cl)cc3[nH]2)cc1F` [Compound 23, 2-(4-(6-Chloro-1H-benzo[d]imidazol-2-yl)-2-fluorophenoxy)-N,N-diethylethan-1-amine]: the half-maximal inhibitory concentration (IC50) stood at 4.4 ± 0.5 µM.

The subject of the next series is HCT-116 colon carcinoma cells. The series can be described thus: Antiproliferative assay. In kind it is cell-based. To be noted: Homo sapiens, HCT-116, 72 h, read-out: IC50 HCT-116. The procedure, abridged:
as §1
`O=C(COc1ccc(-c2nc3ccc(Cl)cc3[nH]2)cc1)N1CCOCC1` [Compound 17, 2-(4-(6-Chloro-1H-benzo[d]imidazol-2-yl)phenoxy)-1-morpholinoethan-1-one]: the IC50 is more than 100 µM.

Take `Clc1ccc2nc(-c3ccc(OCCN4CCOCC4)cc3)[nH]c2c1` [Compound 16, 4-(2-(4-(6-Chloro-1H-benzo[d]imidazol-2-yl)phenoxy)ethyl)morpholine]: the concentration for half-maximal inhibition (IC50) was more than 100 µM.

For `CCN(CC)CCOc1ccc(-c2nc3ccc(Cl)cc3[nH]2)cc1F` [Compound 23, 2-(4-(6-Chloro-1H-benzo[d]imidazol-2-yl)-2-fluorophenoxy)-N,N-diethylethan-1-amine], the IC50 is 9.4 ± 1.2 µM.

The subject of the next series is Pseudomonas aeruginosa (ATCC 9027). The series can be described thus: Antibacterial MIC, macrodilution method, P. aeruginosa. In kind it is cell-based. The note with it: ATCC9027, read-out: MIC P. aeruginosa. Summed up:
as §2
With `O=C(COc1ccc(-c2nc3ccc(Cl)cc3[nH]2)cc1)N1CCOCC1` [Compound 17, 2-(4-(6-Chloro-1H-benzo[d]imidazol-2-yl)phenoxy)-1-morpholinoethan-1-one], the minimum inhibitory concentration (MIC) was more than 256 µg/mL.

Take `Clc1ccc2nc(-c3ccc(OCCN4CCOCC4)cc3)[nH]c2c1` [Compound 16, 4-(2-(4-(6-Chloro-1H-benzo[d]imidazol-2-yl)phenoxy)ethyl)morpholine]: the MIC is more than 256 µg/mL.

In the case of `CCN(CC)CCOc1ccc(-c2nc3ccc(Cl)cc3[nH]2)cc1F` [Compound 23, 2-(4-(6-Chloro-1H-benzo[d]imidazol-2-yl)-2-fluorophenoxy)-N,N-diethylethan-1-amine], the minimal inhibitory concentration (MIC) was more than 256 µg/mL.

For a further series, the system named is Enterococcus faecalis (ATCC 29212). Briefly: Antibacterial MIC, macrodilution method, E. faecalis. It is filed as cell-based. To be noted: MHB, 37 °C.
With `O=C(COc1ccc(-c2nc3ccc(Cl)cc3[nH]2)cc1)N1CCOCC1` [Compound 17, 2-(4-(6-Chloro-1H-benzo[d]imidazol-2-yl)phenoxy)-1-morpholinoethan-1-one], the “MIC E. faecalis” value came to 0.5 µg/mL (≈ 1.34 µM).

Turning to `Clc1ccc2nc(-c3ccc(OCCN4CCOCC4)cc3)[nH]c2c1` [Compound 16, 4-(2-(4-(6-Chloro-1H-benzo[d]imidazol-2-yl)phenoxy)ethyl)morpholine], the “MIC E. faecalis” value worked out at 0.25 µg/mL (≈ 0.699 µM).

In the next series the test system is Escherichia coli (ATCC 25922). The series can be described thus: Antibacterial MIC, macrodilution method, E. coli. The note with it: ATCC25922, read-out: MIC E. coli. In kind it is cell-based. The procedure, abridged: as §2
In the case of `O=C(COc1ccc(-c2nc3ccc(Cl)cc3[nH]2)cc1)N1CCOCC1` [Compound 17, 2-(4-(6-Chloro-1H-benzo[d]imidazol-2-yl)phenoxy)-1-morpholinoethan-1-one], the MIC is more than 256 µg/mL.

Consider `Clc1ccc2nc(-c3ccc(OCCN4CCOCC4)cc3)[nH]c2c1` [Compound 16, 4-(2-(4-(6-Chloro-1H-benzo[d]imidazol-2-yl)phenoxy)ethyl)morpholine], for which the MIC was found to be 256 µg/mL (≈ 715 µM).

For the molecule `CCN(CC)CCOc1ccc(-c2nc3ccc(Cl)cc3[nH]2)cc1F` [Compound 23, 2-(4-(6-Chloro-1H-benzo[d]imidazol-2-yl)-2-fluorophenoxy)-N,N-diethylethan-1-amine], the MIC is 256 µg/mL (≈ 707 µM).

The subject of a further series is NCI-H460 non-small cell lung cancer cells. Briefly: Antiproliferative assay. It is filed as cell-based. The note with it: Homo sapiens, NCI-H460, 72 h, read-out: IC50 NCI-H460. Summed up: as §1
On to `O=C(COc1ccc(-c2nc3ccc(Cl)cc3[nH]2)cc1)N1CCOCC1` [Compound 17, 2-(4-(6-Chloro-1H-benzo[d]imidazol-2-yl)phenoxy)-1-morpholinoethan-1-one], for which the IC50 is more than 100 µM.

Turning to `Clc1ccc2nc(-c3ccc(OCCN4CCOCC4)cc3)[nH]c2c1` [Compound 16, 4-(2-(4-(6-Chloro-1H-benzo[d]imidazol-2-yl)phenoxy)ethyl)morpholine], the half-maximal inhibitory concentration (IC50) is more than 100 µM.

As for `CCN(CC)CCOc1ccc(-c2nc3ccc(Cl)cc3[nH]2)cc1F` [Compound 23, 2-(4-(6-Chloro-1H-benzo[d]imidazol-2-yl)-2-fluorophenoxy)-N,N-diethylethan-1-amine], the IC50 amounted to 2.3 ± 0.8 µM.
